pIC50, pKd: −log10 of the molar value. The source made the active and inactive calls. The calls are words filed in the database; no cut-off is given here.

Here are results for two compounds from ChEMBL document CHEMBL3425495, “Perturbation of the c-Myc-Max protein-protein interaction via synthetic α-helix mimetics” (J Med Chem, 2015).

The subject of assay [1] is NCI-H460. The assay can be described thus: Induction of neutral lipid accumulation in human H460 cells assessed as ratio of mean florescent intensity of compound treated to control cells at 40 uM after 48 hrs by flow cytometry. It is filed as functional. The procedure, abridged:
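Sub-confluent H460 cells given compound 48 h; trypsinised, washed, stained 30 min at ambient temperature with BODIPY […]/503 (stock 50 µg/ml, 0.9 ml added to 0.1 ml cells); flow cytometry of ≥10⁴ events; mean fluorescence of treated over untreated cells; biological triplicates, ± one standard error.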
In general terms: In flow cytometry, cells or beads pass a laser one at a time.

Assay [2] deals with T1, c-Myc/Max (Homo sapiens, UniProt P01106+P61244). The conditions noted are these: 6.3 to 50 uM.
T1 sequence (P01106 whole entry): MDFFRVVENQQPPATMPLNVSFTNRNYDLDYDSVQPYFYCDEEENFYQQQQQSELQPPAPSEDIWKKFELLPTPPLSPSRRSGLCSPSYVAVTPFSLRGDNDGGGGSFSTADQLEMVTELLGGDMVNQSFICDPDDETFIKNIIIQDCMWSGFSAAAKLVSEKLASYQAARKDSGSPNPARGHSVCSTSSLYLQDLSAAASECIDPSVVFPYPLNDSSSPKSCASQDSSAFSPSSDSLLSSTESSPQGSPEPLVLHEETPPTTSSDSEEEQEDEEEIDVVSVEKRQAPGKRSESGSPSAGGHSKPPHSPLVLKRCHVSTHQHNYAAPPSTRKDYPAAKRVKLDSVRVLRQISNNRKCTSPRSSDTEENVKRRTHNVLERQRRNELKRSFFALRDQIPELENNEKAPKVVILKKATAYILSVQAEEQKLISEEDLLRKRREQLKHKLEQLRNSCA
T1 sequence (P61244 whole entry): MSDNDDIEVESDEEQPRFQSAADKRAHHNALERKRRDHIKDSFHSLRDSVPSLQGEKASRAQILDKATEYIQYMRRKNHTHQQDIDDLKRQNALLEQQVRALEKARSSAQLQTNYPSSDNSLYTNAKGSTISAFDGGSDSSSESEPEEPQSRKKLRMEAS
Assay [3] deals with T1, c-Myc/Max. As to conditions: 6.3 to 50 uM. The source holds these as a separate data set.
The target of assay [4] is T1, c-Myc/Max. The assay can be described thus: Disruption of human recombinant c-Myc-Max(S)/DNA (unknown origin) binding assessed as complex level at 100 uM by electrophoretic mobility shift assay relative to control. The assay is classed as protein-complex assay. The procedure, abridged:
(§1)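 Recombinant c-Myc 353–437 bHLH-ZIP with full-length Max(S), or Max(L) alone, from E. coli (His₆ removed by TEV), each 30 nM, with 30 nM HEX-labelled double-stranded oligonucleotide bearing a c-Myc site; buffer 1× PBS pH 7.3, 1 mM EDTA, 0.1% NP40, 5% glycerol, 1 mM DTT, 400 µg/mL BSA; complex level relative to DMSO control; three independent EMSAs.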
(In general: Mobility shift assays separate free from complexed probe on a gel.)

Assay [5] concerns the target T1, c-Myc/Max. Kind of assay: Disruption of human recombinant c-Myc-Max/DNA (unknown origin) binding assessed as complex level by electrophoretic mobility shift assay relative to control. The assay is classed as protein-complex assay. The method in brief: as §1
In assay [6] the target is Protein max (Homo sapiens) (UniProt P61244). Kind of assay: Binding affinity to human recombinant 15N labeled Max(S) homodimer assessed as chemical shift up to 100 uM by NMR spectroscopy.
Sequence of Protein max (Homo sapiens) (P61244 whole entry): as above
Assay [7] deals with T1, c-Myc/Max. Kind of assay: Binding affinity to human recombinant 15N labeled c-Myc-Max(S) heterodimer assessed as chemical shift up to 100 uM by NMR spectroscopy. The assay is classed as protein-complex assay.
For assay [8], the target named is T1, c-Myc/Max. Kind of assay: Inhibition of heterodimerization of human recombinant His-tagged c-Myc-Max(S) compound treated for 20 mins with c-Myc and followed by added Max(S) at 3.1 to 50 uM after 30 mins by SPR analysis in presence of biotinylated E-box-containing oligonucleotides. It is filed as protein-complex assay.
Assay [9] concerns the target T1, c-Myc/Max. Kind of assay: Inhibition of human recombinant His-tagged c-Myc-Max(S) heterodimer binding to DNA at 3.1 to 50 uM after 30 mins by SPR analysis in presence of biotinylated E-box-containing oligonucleotides. It is filed as protein-complex assay. A general note: Surface plasmon resonance follows binding to a sensor surface in real time, without labels.
Assay [10] relates to Daudi. The assay can be described thus: Antiproliferative activity against c-Myc-overexpressing human Daudi cells after 3 days by MTT assay. The assay is classed as functional, cell-based. As to conditions: 72 h. The procedure, abridged: (§2)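 Cells at >90% viability seeded at 2×10³ cells/well in fresh growth medium with 10-point serial dilutions of compound; 3-day incubation; viability by MTT, relative to untreated cells; each point in at least triplicate; IC50 from dose–response. HO15.19-wt-Myc are myc−/− rat fibroblasts with c-Myc restored by stable retroviral transduction.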

Assay [11] can be described thus: Antiproliferative activity against human INA-6 cells after 3 days by MTT assay. The assay is classed as functional, cell-based. As to conditions: INA-6, 72 h. The method in brief:
as §2

The nature of assay [12]: Antiproliferative activity against human IH-1 cells after 3 days by MTT assay. As to conditions: IH-1, 72 h. The assay is classed as functional, cell-based. The method in brief: as §2
Assay [13] is described as follows: Antiproliferative activity against human H460 cells after 3 days by MTT assay. The assay is classed as functional, cell-based. The conditions noted are these: NCI-H460, 72 h. The procedure, abridged:
as §2

Assay [14] has as its system HeLa. Kind of assay: Antiproliferative activity against human HeLa cells after 3 days by MTT assay. It is filed as functional, cell-based. The conditions noted are these: 72 h. The method in brief: as §2
Assay [15] relates to HEK293. Kind of assay: Antiproliferative activity against human HEK293 cells after 3 days by MTT assay. It is filed as functional, cell-based. As to conditions: HEK293, 72 h. The procedure, abridged:
as §2

Assay [16] in a line: Antiproliferative activity against human JJN-3 cells after 3 days by MTT assay. It is filed as functional, cell-based. As to conditions: JJN-3, 72 h. The procedure, abridged: as §2
The nature of assay [17]: Antiproliferative activity against human ANBL-6 cells after 3 days by MTT assay. The conditions noted are these: ANBL-6, 72 h. The assay is classed as functional, cell-based. The procedure, abridged:
as §2

Assay [18] is described as follows: Antiproliferative activity against human KJON cells after 3 days by MTT assay. The conditions noted are these: 72 h. The assay is classed as functional, cell-based. The method in brief: as §2
Assay [19] is described as follows: Antiproliferative activity against human U266 cells after 3 days by MTT assay. The assay is classed as functional, cell-based. The conditions noted are these: U-266, 72 h. The method in brief: as §2
Assay [20] can be described thus: Antiproliferative activity against rat HO15.19-wt-Myc cells after 3 days by MTT assay. It is filed as functional, cell-based. The conditions noted are these: HO15.19, 72 h. The method in brief: as §2
Assay [21] is described as follows: Cell cycle arrest in human HL60 cells assessed as accumulation at G0/G1 phase at 10 uM after 24 hrs by propidium iodide staining-based flow cytometric analysis (reference value: 31.2%). The assay is classed as functional. The conditions noted are these: HL-60.
Assay [22] can be described thus: Cell cycle arrest in human HL60 cells assessed as accumulation at S phase at 10 uM after 24 hrs by propidium iodide staining-based flow cytometric analysis (reference value: 58.4%). The assay is classed as functional. As to conditions: HL-60.
Assay [23] is described as follows: Cell cycle arrest in human HL60 cells assessed as accumulation at G2/M phase at 10 uM after 24 hrs by propidium iodide staining-based flow cytometric analysis (reference value: 10.3%). The assay is classed as functional. As to conditions: HL-60.
The nature of assay [24]: Cell cycle arrest in human HL60 cells assessed as accumulation at G0/G1 phase at 15 uM after 24 hrs by propidium iodide staining-based flow cytometric analysis (reference value: 31.2%). It is filed as functional. As to conditions: HL-60.
The nature of assay [25]: Cell cycle arrest in human HL60 cells assessed as accumulation at S phase at 15 uM after 24 hrs by propidium iodide staining-based flow cytometric analysis (reference value: 58.4%). The assay is classed as functional. The conditions noted are these: HL-60.
Assay [26] is described as follows: Cell cycle arrest in human HL60 cells assessed as accumulation at G2/M phase at 15 uM after 24 hrs by propidium iodide staining-based flow cytometric analysis (reference value: 10.3%). It is filed as functional. The conditions noted are these: HL-60.
In assay [27] the target is T1, c-Myc/Max. Kind of assay: Induction of dissociation of […]-Max in human HL60 cells at 10 to 30 uM after 6 hrs by Co-immunoprecipitation (Co-IP) assay. It is filed as cell-based. As to conditions: HL-60. The method in brief:
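About 5×10⁶ HL60 cells exposed 6 h to compound or DMSO; lysed in IP buffer; 300 µg cleared lysate immunoprecipitated overnight at 4 °C with anti-Max (1:200) and protein G-Sepharose; 10% SDS-PAGE, immunoblot with anti-c-Myc 9E10 (1:1000); input lysate kept for comparison.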

In assay [28] the target is Myc proto-oncogene protein (Homo sapiens) (UniProt P01106). The assay can be described thus: Inhibition of wild type c-Myc binding site (unknown origin) expressed in human HeLa cells assessed as inhibition of luciferase after 6 hrs. It is filed as cell-based. The procedure, abridged:
(§3)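 HeLa cells stably carrying a labile luciferase under a minimal promoter with triplicated c-Myc or NF-κB sites, methotrexate-amplified; 10⁶ cells seeded, next day compound for 6 h; lysates assayed in triplicate, normalised to protein, background (mutant-site line) subtracted, expressed relative to untreated cells (100%); mean ± 1 standard error.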

Assay [29] has as its target Nuclear factor NF-kappa-B complex (Homo sapiens) (UniProt Q00653+P19838+Q04206). Kind of assay: Inhibition of NFkappaB binding site (unknown origin) expressed in human HeLa cells assessed as inhibition of luciferase after 6 hrs. It is filed as cell-based. The procedure, abridged:
as §3

Sequence of Myc proto-oncogene protein (Homo sapiens) (P01106 whole entry): as the sequence (P01106 whole entry) above
Sequence of Nuclear factor NF-kappa-B complex (Homo sapiens) (P19838 whole entry, looked up): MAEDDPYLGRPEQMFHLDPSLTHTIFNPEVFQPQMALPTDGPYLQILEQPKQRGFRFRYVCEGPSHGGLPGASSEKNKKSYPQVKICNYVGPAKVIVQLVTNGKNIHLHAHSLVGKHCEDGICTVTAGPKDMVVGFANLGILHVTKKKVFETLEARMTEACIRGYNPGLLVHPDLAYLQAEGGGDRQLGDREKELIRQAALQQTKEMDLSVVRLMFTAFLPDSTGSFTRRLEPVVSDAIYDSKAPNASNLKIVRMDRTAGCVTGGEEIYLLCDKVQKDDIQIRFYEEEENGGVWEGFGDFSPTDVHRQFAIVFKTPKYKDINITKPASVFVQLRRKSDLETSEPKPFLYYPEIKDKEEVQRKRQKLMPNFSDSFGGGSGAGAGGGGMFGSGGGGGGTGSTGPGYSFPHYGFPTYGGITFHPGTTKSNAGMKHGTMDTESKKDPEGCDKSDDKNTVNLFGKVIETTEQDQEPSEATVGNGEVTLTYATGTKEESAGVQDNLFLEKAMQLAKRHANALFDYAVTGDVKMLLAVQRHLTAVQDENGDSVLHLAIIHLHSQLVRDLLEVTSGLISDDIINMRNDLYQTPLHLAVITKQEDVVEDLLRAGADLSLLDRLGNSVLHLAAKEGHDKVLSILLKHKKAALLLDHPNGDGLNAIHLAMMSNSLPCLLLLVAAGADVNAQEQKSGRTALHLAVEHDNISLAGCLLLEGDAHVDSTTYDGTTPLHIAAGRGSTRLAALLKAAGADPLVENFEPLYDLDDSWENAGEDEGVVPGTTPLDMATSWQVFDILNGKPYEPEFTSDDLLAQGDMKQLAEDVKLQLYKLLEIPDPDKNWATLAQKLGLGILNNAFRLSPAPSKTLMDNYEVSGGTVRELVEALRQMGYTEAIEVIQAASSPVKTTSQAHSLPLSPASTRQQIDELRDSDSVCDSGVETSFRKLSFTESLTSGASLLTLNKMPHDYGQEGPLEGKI
Sequence of Nuclear factor NF-kappa-B complex (Homo sapiens) (Q00653 whole entry, looked up): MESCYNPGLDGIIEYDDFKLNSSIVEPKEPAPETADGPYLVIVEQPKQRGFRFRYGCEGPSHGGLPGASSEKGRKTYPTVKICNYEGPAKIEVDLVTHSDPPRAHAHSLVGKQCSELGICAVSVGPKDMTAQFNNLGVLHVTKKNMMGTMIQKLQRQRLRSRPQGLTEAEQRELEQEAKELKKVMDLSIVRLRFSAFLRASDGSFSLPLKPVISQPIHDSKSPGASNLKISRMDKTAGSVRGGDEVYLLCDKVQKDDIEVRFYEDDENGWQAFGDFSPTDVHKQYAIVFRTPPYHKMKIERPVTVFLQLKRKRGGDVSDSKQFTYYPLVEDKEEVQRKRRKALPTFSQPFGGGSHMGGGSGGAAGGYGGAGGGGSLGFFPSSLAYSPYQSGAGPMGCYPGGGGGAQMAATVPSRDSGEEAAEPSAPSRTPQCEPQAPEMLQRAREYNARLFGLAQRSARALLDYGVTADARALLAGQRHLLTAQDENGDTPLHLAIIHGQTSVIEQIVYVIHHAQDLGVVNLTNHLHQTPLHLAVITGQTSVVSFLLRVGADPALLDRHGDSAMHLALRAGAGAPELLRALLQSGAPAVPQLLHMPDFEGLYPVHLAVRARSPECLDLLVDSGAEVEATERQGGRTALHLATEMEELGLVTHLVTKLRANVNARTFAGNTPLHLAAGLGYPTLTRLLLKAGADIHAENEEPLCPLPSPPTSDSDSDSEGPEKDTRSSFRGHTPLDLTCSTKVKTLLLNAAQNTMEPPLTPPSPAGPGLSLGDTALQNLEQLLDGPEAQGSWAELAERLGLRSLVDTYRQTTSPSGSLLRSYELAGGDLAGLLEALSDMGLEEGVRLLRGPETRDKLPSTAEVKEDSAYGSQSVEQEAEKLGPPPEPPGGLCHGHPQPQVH
Sequence of Nuclear factor NF-kappa-B complex (Homo sapiens) (Q04206 whole entry, looked up): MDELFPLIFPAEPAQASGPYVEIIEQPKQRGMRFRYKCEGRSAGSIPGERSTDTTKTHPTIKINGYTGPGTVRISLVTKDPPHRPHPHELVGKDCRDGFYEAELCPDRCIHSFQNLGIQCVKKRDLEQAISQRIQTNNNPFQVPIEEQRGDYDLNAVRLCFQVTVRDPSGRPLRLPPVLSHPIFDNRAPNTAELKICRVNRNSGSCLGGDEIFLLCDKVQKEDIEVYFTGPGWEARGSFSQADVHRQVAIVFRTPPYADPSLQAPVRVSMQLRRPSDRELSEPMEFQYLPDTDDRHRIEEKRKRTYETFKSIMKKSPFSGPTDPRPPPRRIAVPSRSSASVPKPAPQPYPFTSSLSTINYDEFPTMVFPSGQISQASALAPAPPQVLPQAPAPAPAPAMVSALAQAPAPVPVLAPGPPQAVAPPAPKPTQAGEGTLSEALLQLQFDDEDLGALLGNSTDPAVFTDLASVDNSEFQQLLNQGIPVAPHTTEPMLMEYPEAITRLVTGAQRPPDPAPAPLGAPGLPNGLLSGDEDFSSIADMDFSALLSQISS

As to `O=[N+]([O-])c1ccc(Nc2ccccc2-c2ccccc2)c2nonc12`, the Ratio in [1] is 1.4. For the same compound, the inhibition entry in assay [2] and in [3] was “Active” in each case.
For `CC(C)COc1cc(C(=O)O)ccc1NC(=O)c1ccc([N+](=O)[O-])c(OCc2cccc3ccccc23)c1`, the Activity in assay [4] came out at 0%; in [21], 51.4%; in assay [22] it was 47.9%; in [23], 0.77%; in [24] it was 71%; in assay [25], 23.3%. Also, in assay [26], the Activity was 5.64%. Also, the pIC50 – broadly, −log10 of the IC50, conventionally taken in molar units – in [5] is 4.94; in [10], 5.02; in assay [11], 4.74; in assay [12], 4.69; in assay [13] it was 4.80; in assay [14] it was 4.97. In addition, the pIC50 in assay [15] is 4.98; in assay [16], 4.80; in assay [17], 4.45; in [18], 4.64; in assay [19] it was 4.34; in assay [20], 4.85. Moreover, the result in assay [6] and in assay [27] was inactive. Moreover, the pKd – broadly, the negative decadic logarithm of the Kd, by convention in mol/L – in assay [7] was 4.89. The inhibition result in assay [8] and in assay [9] was “Active” in each case. Moreover, the inhibition result in assay [28] was “Dose-dependent effect”. Besides, the inhibition entry in assay [29] was “inactive”.
